Assay outcomes: PubChem, Johns Hopkins Ion Channel Center
Most compounds without a hit are left out; they make up all but 3.8% or so of the library.
KCNQ1 block = inhibitors of human KCNQ1 channel, primary screen, cell-based, thallium flux, high-throughput; Potassium voltage-gated channel subfamily KQT member 1 (Homo sapiens), P51787; CHO-K1 KCNQ1, FluxOR thallium flux fluorescence; hits give high values; B-score at 10 µM; hit rate 1.3% among 310,000;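 active means compounds whose thallium flux B-score, printed positive for inhibition, exceeds three library SD while starting fluorescence stays within three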;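 further: channel opened by potassium depolarization with thallium stimulus after 20 min compound exposure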
KCNK3 inh = human KCNK3 channel inhibitors, primary screen, CHO cells, FluxOR thallium flux, B-score. AID 602410, 2012. Potassium channel subfamily K member 3 (Homo sapiens), O14649. B-score at 10 µM. FluxOR fluorescence; hits give low values. hit rate 0.84% among 340,000;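 active means B-score under library mean minus 4 SD, starting fluorescence ratio at most library mean plus 5 SD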;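 further: more negative B-score means stronger inhibition of thallium flux through KCNK3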
KCNK9 block = KCNK9 potassium channel inhibitors, primary screen, HEK293 cells, thallium flux. Potassium channel subfamily K member 9 (Homo sapiens), Q9NPC2. FluxOR thallium flux fluorescence; hits give low values. B-score at 10 µM. hit rate 1.2% among 310,000;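 active means ratio B-score over 3 SD below the library mean, with starting fluorescence within 5 SD of its mean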;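 further: negative B-score means less thallium flux so channel inhibition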
Target sequence (Q9NPC2 whole entry, looked up): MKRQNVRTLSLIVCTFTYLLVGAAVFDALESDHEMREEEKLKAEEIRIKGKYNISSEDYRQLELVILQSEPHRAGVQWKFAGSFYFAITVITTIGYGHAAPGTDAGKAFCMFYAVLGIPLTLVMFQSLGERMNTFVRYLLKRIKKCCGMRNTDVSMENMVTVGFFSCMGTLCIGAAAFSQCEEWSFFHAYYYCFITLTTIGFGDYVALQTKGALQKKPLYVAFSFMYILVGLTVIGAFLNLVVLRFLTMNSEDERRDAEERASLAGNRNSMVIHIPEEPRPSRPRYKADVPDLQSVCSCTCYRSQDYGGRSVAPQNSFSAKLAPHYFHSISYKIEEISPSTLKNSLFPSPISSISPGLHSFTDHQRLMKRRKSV
Kir21 block = inhibitors of mouse Kir2.1 inward-rectifier potassium channel | HEK293-Kir2.1, FluxOR thallium flux fluorescence; hits give low values | Inward rectifier potassium channel 2 (Mus musculus), P35561 | hit rate 0.85% among 310,000 | AID 1672, 2009 | B-score at 10 µM;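 active means fluorescence ratio B-score at or below minus 3 SD of library scores, with starting-brightness B-score within 2 SD, cut at about -4.2 in these data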;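 further: channel flux triggered by added potassium and thallium sulfate stimulus; B-score of peak minus minimum fluorescence over baseline after thallium stimulus; more negative B-score means stronger Kir2.1 block with less thallium influx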
hERG rescue = hERG rescue from dofetilide block, primary screen, cell-based, CHO-hERG, FluxOR thallium flux, dofetilide IC70; Voltage-gated inwardly rectifying potassium channel KCNH2 (Homo sapiens), Q12809; dofetilide IC70 present; activation (rescue from dofetilide block), less the hit threshold, % at 10 µM; hit rate 0.51% among 310,000; AID 1511, 2009;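 active means activation above the mean of controls blocked by dofetilide plus 5 SD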;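 further: thallium influx through hERG after potassium depolarization seen as dye fluorescence rise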
KCNQ1 act = potentiators or activators of KCNQ1 channel, primary screen, cell-based, thallium flux, high-throughput; Potassium voltage-gated channel subfamily KQT member 1 (Homo sapiens), P51787; CHO-K1 KCNQ1, thallium flux FluxOR fluorescence; hits give high values; B-score at 10 µM; hit rate 0.35% among 310,000; AID 2648, 2010;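 active means fluorescence ratio B-score, a plate-corrected score, at least three library SD, with initial intensity B-score within 5 SD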
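Schedule – 37 °C overnight plating, 90-min dark dye load, 20-min compound pretreatment · System – stable KCNQ1 CHO-K1 line · Probe or stimulus – thallium- and potassium-containing depolarizing buffer · Measured by – kinetic FluxOR fluorescence, 10 s baseline plus 110 s post-stimulus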
KCNK9 inh conf = KCNK9 potassium channel inhibitors, confirmation, HEK293 cells, thallium flux, duplicate; FluxOR thallium flux fluorescence; shares compounds with KCNK9 block; AID 492992, 2010; inhibition, % at 10 µM; hit rate 43% among 4,900;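 active means thallium signal inhibited by more than 5 SD of the compound-free buffer control wells, on both duplicate plates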;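 further: 0% = assay buffer control wells without compound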
Kir2-1 spec = mouse Kir2.1 channel inhibition, confirmation, selectivity assay for KCNK9 modulator project, cell-based, HEK293, thallium flux. shares compounds with KCNK9 block. Kir2.1 cells, FluxOR thallium flux fluorescence. inhibition, % at 10 µM. hit rate 4% among 4,900;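 active means thallium signal drop more than 5 SD beyond the mean of the no-compound control wells, seen in both duplicate plates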;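 further: signal is fluorescence rise after thallium addition divided by baseline fluorescence; plate controls were assay buffer only for no effect and full block by chlorpromazine control for full effect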
KCNK9 uninduced = thallium flux in non-induced HEK293 cells, confirmation, counter-screen for KCNK9 inhibitor project, cell-based, second counter screen, non-induced KCNK9-HEK293. shares compounds with KCNK9 block. FluxOR thallium flux. inhibition, % at 10 µM. hit rate 40% among 4,900;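 active means thallium signal drop beyond 5 SD of the untreated control mean, on both duplicate plates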;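 further: plate controls were buffer only IC0 wells for no effect and SID17386958 at its maximal inhibitory level for full effect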
KCNK3 inh conf = retest of human KCNK3 channel inhibitors, confirmation, CHO cells, FluxOR thallium flux, triplicate; shares compounds with KCNK3 inh; FluxOR fluorescence; 0% buffer, 100% carvedilol maximal block; ratio percent of control, % at 10 µM; hit rate 99% among 2,400; AID 651638, 2012;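 active means ratio percent of control, averaged over triplicates, above buffer control mean plus 5 SD, cut at about 64% in these data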;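 further: ratio is the fluorescence rise from min to max over baseline after thallium stimulus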
KCNK3 noninduced = thallium flux inhibition in non-induced cells, primary screen, counter-screen for KCNK3 inhibitor project, cell-based, non-induced KCNK3 line, FluxOR thallium, triplicate. shares compounds with KCNK3 inh. hit rate 40% among 2,400. non-induced KCNK3 parental cells; hits give low values. thallium flux ratio (lower = more inhibition) at 10 µM;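 active means thallium flux ratio, averaged over three wells, more than 5 SD below the buffer control mean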;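 further: host cells are CHO cells without KCNK3 induction; ratio is peak minus trough fluorescence over baseline then normalized to buffer controls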
Starred values were filed as active, the others as inactive; i = inactive; nt = no result given.

SMILES	KCNQ1 block	KCNK3 inh	KCNK9 block	Kir21 block	hERG rescue	KCNQ1 act	KCNK9 inh conf	Kir2-1 spec	KCNK9 uninduced	KCNK3 inh conf	KCNK3 noninduced
CCn1c(/C=C/c2ccccc2)nc2ccccc21	i	i	i	-0.95	-13	i	nt	nt	nt	nt	nt
COCc1ccc(C(=O)N2CCCC(Nc3ccc(C(C)C)cc3)C2)s1 (centres undefined)	i	i	i	-0.93	-6	i	i	i	i	nt	nt
COc1ccc(C(c2nnnn2C2CCCCC2)N2CCN(c3ccc(OC)cc3)CC2)cc1 (centres undefined)	i	i	i	-2.5	-7	i	nt	nt	nt	nt	nt
C=CCOc1cccc(C(=O)N2CCCC(Nc3ccc4c(c3)OCCO4)C2)c1 (centres undefined)	i	i	i	0.19	-9	i	i	i	i	nt	nt
CCOC(=O)c1c(C)oc2cc(Br)c(OC(C)C(=O)OCC)cc12 (centres undefined)	i	i	i	-0.77	-19	i	i	i	i	nt	nt
O=C(Nc1cccc(NC(=O)c2ccccc2Cl)c1)c1cccs1	i	i	-13*	-0.28	-2	i	57%*	i	28%*	112*	i
O=C(NCCn1cc(SCc2ccc(F)cc2)c2ccccc21)c1c(F)cccc1F	i	-9.9*	-14*	-0.45	-9	i	60%*	i	31%*	94*	i
O=C(COC(=O)c1c2c(nc3ccccc13)CCCC2)c1cccs1	i	-12*	-10*	0.61	-18	i	54%*	i	i	138*	0.12*
CNC(=O)Nc1cccc(-c2cc(-c3c(Cl)cccc3Cl)no2)c1	i	-17*	-15*	0.49	-9	i	54%*	i	44%*	122*	0.16*
Cc1cc(C)cc(NC(=O)c2ccc(Cn3nc(C)c(Cl)c3C)o2)c1	i	-9.4*	-10*	0.55	-13	i	i	i	i	137*	0.12*
CN1\C(=C/C=C/C=C/C=[N+](C)C)C(C)(C)c2ccccc21	16*	-13*	-8.3*	-13*	-53	i	58%*	76%*	58%*	155*	0.085*
CC(=O)Nc1cccc(-c2cc(-c3c(Cl)cccc3Cl)no2)c1	i	-15*	-11*	-0.08	-9	i	54%*	i	39%*	109*	0.15*
Clc1ccc(-c2nnc(CCc3ccccc3)o2)c(Cl)c1	i	i	i	1.6	-3	i	i	i	i	nt	nt
CN(C)S(=O)(=O)c1cccc(C(=O)Nc2ccccc2C(=O)NC2CC2)c1	nt	i	nt	nt	nt	nt	nt	nt	nt	nt	nt
O=C(c1ccccc1)c1c2c(cc3sc4ccccc4[n+]13)-c1cccc3cccc-2c13	nt	i	nt	nt	nt	nt	nt	nt	nt	nt	nt
